Measured values as given in PubChem BioAssay AID488934 (Broad Institute, 2010).
Inconclusive results are not listed. The source made the active and inactive calls.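 How the source made its calls: active means compounds raising caspase signal whose fitted AC50 lies at or below the top valid dose tested; inconclusive means flat curve at 30 to 70 percent activity, or a poor fit; inactive means the rest.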

Key:
[1] = test system: Mel501 melanoma cells, caspase-3/7 Glo luminescence, 6 h; test: caspase-3/7 activation in A1-dependent Mel501 cells, dose response, A1 (Bcl2A1) inhibitor project, cell-based, human Mel501, dry powder (AID 488934)
Method in brief: (§1)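 Material: human Mel501 melanoma cell line; timing: 6 h compound exposure at 37 °C, 1 h substrate incubation; detection: luminescence from DEVD-linked luciferin caspase-3/7 substrate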

[2] = as above; settings: Mel501 melanoma cells, caspase-3/7 Glo luminescence, 6 h
Method in brief: as §1

In the case of `Cc1c(C=O)c(C=O)c(C)n1Cc1ccccc1`, the AC50 [1] is reported as > 150 µM (inactive).
In the case of `CC(=O)N[C@H]1[C@H](O[C@H]2CC[C@@]3(C)C(CC[C@]4(C)C3CC=C3[C@@H]5CC(C)(C)CC[C@]5(C(=O)OC5OCC(O)C(O)C5O)C(O)C[C@]34C)C2(C)C)O[C@H](COC2OCC(O)C(OC3OCC(O)C(O)C3O)C2O)[C@@H](O[C@@H]2O[C@@H](C)[C@H](O)[C@@H](O)[C@H]2O[C@@H]2O[C@@H](C)[C@H](O)[C@@H](O)[C@H]2O)[C@@H]1O` (stereo partly drawn), the caspase activation ([2]; at 135 µM (top of the series)) is reported as -0.618% (inactive).
In the case of `C=C1[C@@H](C)[C@H]2[C@H](Cc3ccccc3)NC(=O)[C@]23OC(=O)/C=C\[C@H](O)CCC[C@@H](C)C/C=C/[C@H]3[C@@H]1O`, the caspase activation ([2]; at 150 µM (top of the series)) is reported as 0.77% (inactive).
Work on `COc1ccc(N(C(=O)CCl)C(C(=O)NCCc2ccccc2)c2cccs2)cc1Cl` (stereo not drawn) yielded an AC50 [1] of 30.1 µM.
With `Cc1cccc(NC(=O)/C(C#N)=C/c2cn(CC(=O)NCc3ccco3)c3ccccc23)c1` the AC50 [1] was > 150 µM (inactive).
With `CCc1nnc(NC(=O)c2nc(S(=O)(=O)Cc3ccccc3)ncc2Cl)s1` the caspase activation ([2]; at 150 µM (top of the series)) was -0.521% (inactive).
In the case of `C=C1[C@@H](C)[C@H]2[C@H](Cc3ccccc3)NC(=O)[C@]23[C@H](OC(C)=O)/C=C/[C@](C)(O)C(=O)[C@@H](C)C/C=C/[C@H]3[C@@H]1O`, the caspase activation ([2]; at 150 µM (top of the series)) is reported as 0.757% (inactive).
Compound `Cc1cc(C(=O)CCl)c(C)n1CCc1ccc(Cl)cc1` has an AC50 [1] of 17.8 µM.
With `COc1cc(/C=C(/C#N)c2nc3ccccc3[nH]2)ccc1OCC(=O)Nc1ccccc1C(C)C` the caspase activation ([2]; at 150 µM (top of the series)) was 1.07% (inactive).
In the case of `Cc1c(CCOC(=O)c2ccc(N3CCOCC3)c([N+](=O)[O-])c2)sc[n+]1CC#N`, the AC50 [1] is reported as 18.8 µM.
For `CCc1cc2c(=O)c(-c3cnn(-c4ccccc4)c3)c(C)oc2cc1OCC(=O)Nc1cccc(C)c1`, the caspase activation ([2]; at 150 µM (top of the series)) was 0.716% (inactive).
For `CC(C)(C)n1nc(-c2ccc(Cl)cc2)c2c(N)ncnc21`, the caspase activation ([2]; at 150 µM (top of the series)) was 2.25% (inactive).
In the case of `O=C(CCl)N=c1sccn1Cc1ccccc1Cl`, the caspase activation ([2]; at 150 µM (top of the series)) is reported as 2.16% (inactive).
In the case of `CCOC(=O)CSC1=N/C(=C/c2ccc(-n3cncn3)cc2)C(=O)N1C(C)=O`, the caspase activation ([2]; at 150 µM (top of the series)) is reported as 0.822% (inactive).
In the case of `C/C1=C/C(=O)O[C@@H]2C[C@@H](CC[C@H](C)/C=C\CC1)O[C@@](O)(C1CSC(=O)N1)C2` (stereo partly drawn), the caspase activation ([2]; at 150 µM (top of the series)) is reported as 0.0337% (inactive).
For `Cn1c(=NC(=O)CCl)sc2ccccc21`, the caspase activation ([2]; at 150 µM (top of the series)) was 0.601% (inactive).
For `Cc1ccc(CS(=O)(=O)c2ncc(Cl)c(C(=O)Nc3nnc(C(C)C)s3)n2)cc1`, the caspase activation ([2]; at 150 µM (top of the series)) was -1.79% (inactive).
In the case of `COc1cccc(C(=O)C(C#N)=C(SC)SC)c1`, the caspase activation ([2]; at 150 µM (top of the series)) is reported as -0.394% (inactive).
In the case of `O=C(Oc1cccc(/C=N/Nc2nc(Nc3ccccc3)nc(N3CCOCC3)n2)c1)c1ccco1`, the caspase activation ([2]; at 150 µM (top of the series)) is reported as 0.28% (inactive).
In the case of `Cc1cccc(CS(=O)(=O)c2ncc(Cl)c(C(=O)Nc3nnc(C(C)C)s3)n2)c1`, the caspase activation ([2]; at 150 µM (top of the series)) is reported as -1.69% (inactive).
In the case of `CCSc1nnc(NC(=O)c2nc(S(=O)(=O)Cc3ccc(F)cc3)ncc2Cl)s1`, the caspase activation ([2]; at 150 µM (top of the series)) is reported as -2.12% (inactive).
With `Nc1nc(F)nc2c1ncn2[C@@H]1O[C@H](CO)[C@@H](O)[C@H]1O` the caspase activation ([2]; at 150 µM (top of the series)) was 0.438% (inactive).
`Cc1ccc(Sc2c([N+](=O)[O-])c(=O)n(C)c3ccccc23)cc1` gave an AC50 [1] of 69.7 µM.
